Each block holds one molecule with its values, some of them ahead of it.
Columns and labels:
Stomach [1] = assay: Biodistribution in NMRI mouse stomach assessed as radioactivity after 60 mins; assay type: ADME, organism-based; conditions: in vivo, 1 h
Procedure, shortened: (§1)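 Male NMRI mice (37–43 g) given 0.1 mL HPLC-purified tracer (diluted in water for injection, EtOH <5%; 37 MBq/mL for 11C tracer, 3.7 MBq/mL for 18F tracer) via tail vein under ketamine/xylazine ip anaesthesia. Decapitation at 2 or 60 min, n=3 per time point. Organs dissected, weighed, gamma counted. Results given as %ID (cpm organ/total cpm recovered) or SUV. Blood mass taken as 7% of body mass. Mean ± SD.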

Stomach [2] = assay: Biodistribution in NMRI mouse stomach assessed as radioactivity after 2 mins; assay type: ADME, organism-based; conditions: in vivo; procedure, shortened: as §1
Mus musculus [3] = species on record: Mus musculus; assay: Biodistribution in NMRI mouse carcass assessed as radioactivity after 60 mins; assay type: ADME, organism-based; conditions: in vivo, 1 h; procedure, shortened: as §1
Blood [4] = assay: Drug uptake in mouse blood assessed as radioactivity at 11.5 MBq after 2 mins; assay type: ADME, tissue-based
Procedure, shortened: (§2)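 About 11.5 MBq of 18F tracer injected iv into mice. Decapitation at 2, 10 or 30 min, n=2 per time point. Blood collected into K2EDTA tubes, weighed and gamma counted. Plasma separated by centrifugation (1837g, 10 min) and counted. Values given as %ID/g normalised to sample weight and injected dose; plasma/whole-blood ratio also derived.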

Femur [5] = assay: Drug uptake in mouse femur bone assessed as radioactivity at 11.5 MBq after 10 mins; assay type: ADME, tissue-based; conditions: in vivo
Procedure, shortened: (§3)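 Normal mice given 11.5 MBq of 18F tracer. Killed at 2, 10 or 30 min, two animals per time point. Left and right femur and muscle collected, weighed and gamma counted. Uptake given as %ID/g.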

Muscle tissue [6] = assay: Drug uptake in mouse muscle assessed as radioactivity at 11.5 MBq after 30 mins; assay type: ADME, tissue-based; conditions: in vivo, 0.5 h; procedure, shortened: as §3
Mus musculus [7] = species on record: Mus musculus; assay: Biodistribution in NMRI mouse spleen + pancreas assessed as radioactivity after 2 mins; assay type: ADME, organism-based; conditions: in vivo; procedure, shortened: as §1
Muscle tissue [8] = assay: Drug uptake in mouse muscle assessed as radioactivity at 11.5 MBq after 2 mins; assay type: ADME, tissue-based; conditions: in vivo; procedure, shortened: as §3
Plasma [9] = assay: Metabolic stability in mouse plasma assessed as radioactivity after 10 mins; assay type: ADME, cell-free
Procedure, shortened: (§4)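 Plasma taken 2, 10 or 30 min after iv 18F tracer in normal mice (n=2 per time point), and urine collected at 60 min by manual bladder voiding. Samples spiked with authentic non-radioactive compound and applied without pretreatment to an Oasis HLB column in-line with a C18 RP-HPLC column. Eluate collected as 1 mL fractions and gamma counted. Result given as intact tracer as % of recovered radioactivity.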

Heart [10] = assay: Biodistribution in NMRI mouse heart assessed as radioactivity after 2 mins; assay type: ADME, organism-based; conditions: in vivo; procedure, shortened: as §1
Nucleic Acid [11] = assay: Ratio of drug level in plasma to whole blood in mouse assessed as radioactivity at 11.5 MBq, iv after 30 mins; assay type: ADME, organism-based; conditions: in vivo, 0.5 h
Procedure, shortened: (§5)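 Normal mice given about 11.5 MBq of the [18F] tracer iv, killed by decapitation at 2, 10 or 30 min pi (n = 2 per time). Blood was collected into a K2EDTA tube, weighed and gamma-counted, then centrifuged at 1837g for 10 min. Plasma was weighed and counted. Counts were normalised to sample weight and injected dose as %ID/g, and plasma %ID/g was divided by whole-blood %ID/g.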

Nucleic Acid [12] = assay: Ratio of drug level in plasma to whole blood in mouse assessed as radioactivity at 11.5 MBq, iv after 10 mins; assay type: ADME, organism-based; conditions: in vivo; procedure, shortened: as §5
Brain [13] = assay: Biodistribution in NMRI mouse brain assessed as radioactivity after 2 mins; assay type: ADME, organism-based; conditions: in vivo; procedure, shortened: as §1
[14] = Partition coefficient, log P in 1-octanol and phosphate buffer at pH 7.4; assay type: physicochemical; conditions: 1-octanol/phosphate buffer
Procedure, shortened: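 HPLC-isolated tracer (about 550 kBq 11C or 185 kBq 18F) partitioned between 1-octanol and 0.025 M phosphate buffer pH 7.4 (2 mL each). Vortexed 2 min at room temperature, centrifuged 1837 g for 5 min. Aliquots of both phases weighed and gamma counted. P calculated as the cpm/mL ratio after density correction; n=6.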

Mus musculus [15] = species on record: Mus musculus; assay: Biodistribution in NMRI mouse urine assessed as radioactivity after 2 mins; assay type: ADME, organism-based; conditions: in vivo; procedure, shortened: as §1
Mus musculus [16] = species on record: Mus musculus; assay: Biodistribution in NMRI mouse urine assessed as radioactivity after 60 mins; assay type: ADME, organism-based; conditions: in vivo, 1 h; procedure, shortened: as §1
Femur [17] = assay: Drug uptake in mouse femur bone assessed as radioactivity at 11.5 MBq after 2 mins; assay type: ADME, tissue-based; conditions: in vivo; procedure, shortened: as §3
Nucleic Acid [18] = assay: Ratio of drug level in femur bone to blood in mouse assessed as radioactivity at 11.5 MBq, iv after 30 mins; assay type: ADME, organism-based; conditions: other tissue, 0.5 h
Procedure, shortened: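 Normal mice injected with 11.5 MBq of the [18F] tracer and killed at 2, 10 or 30 min pi (two animals per time). Left and right femurs were collected, weighed and gamma-counted, and uptake was expressed as %ID/g. Blood %ID/g was reported at the same time points.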

Liver [19] = assay: Biodistribution in NMRI mouse liver assessed as radioactivity after 60 mins; assay type: ADME, organism-based; conditions: in vivo, 1 h; procedure, shortened: as §1
Mus musculus [20] = species on record: Mus musculus; assay: Biodistribution in NMRI mouse carcass assessed as radioactivity after 2 mins; assay type: ADME, organism-based; conditions: in vivo; procedure, shortened: as §1
Heart [21] = assay: Biodistribution in NMRI mouse heart assessed as radioactivity after 60 mins; assay type: ADME, organism-based; conditions: in vivo, 1 h; procedure, shortened: as §1
Nucleic Acid [22] = assay: Ratio of drug level in plasma to whole blood in mouse assessed as radioactivity at 11.5 MBq, iv after 2 mins; assay type: ADME, organism-based; conditions: in vivo; procedure, shortened: as §5
Liver [23] = assay: Biodistribution in NMRI mouse liver assessed as radioactivity after 2 mins; assay type: ADME, organism-based; conditions: in vivo; procedure, shortened: as §1
Mus musculus [24] = species on record: Mus musculus; assay: Biodistribution in NMRI mouse spleen + pancreas assessed as radioactivity after 60 mins; assay type: ADME, organism-based; conditions: in vivo, 1 h; procedure, shortened: as §1
Lung [25] = assay: Biodistribution in NMRI mouse lungs assessed as radioactivity after 60 mins; assay type: ADME, organism-based; conditions: in vivo, 1 h; procedure, shortened: as §1
Femur [26] = assay: Drug uptake in mouse femur bone assessed as radioactivity at 11.5 MBq after 30 mins; assay type: ADME, tissue-based; conditions: in vivo, 0.5 h; procedure, shortened: as §3
Intestine [27] = assay: Biodistribution in NMRI mouse intestine assessed as radioactivity after 2 mins; assay type: ADME, organism-based; conditions: in vivo; procedure, shortened: as §1
Plasma [28] = assay: Metabolic stability in mouse plasma assessed as radioactivity after 2 mins; assay type: ADME, cell-free; procedure, shortened: as §4
[29] = Drug uptake in LV-VZVTK-IP transduced 293T cells assessed as radioactivity at 185 kBq after 3 hrs; assay type: ADME, cell-based; conditions: human, hek-293t
Procedure, shortened: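 293T cells stably transduced with lentivirus carrying VZV-tk-IRES-pac (kept in 1 µg/mL puromycin), alongside untransduced control 293T cells. Plated in triplicate at 200 000 cells/well. After 24 h, fresh medium with HPLC-purified tracer added: 1.1 MBq (11C tracer, 0.5 h) or 185 kBq (18F tracer, 3 h), 37 °C. Cells washed with ice-cold PBS and lysed. Gamma counting. Uptake given as % of total radioactivity per mg protein (Bio-Rad assay).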

Blood [30] = assay: Biodistribution in NMRI mouse blood assessed as radioactivity after 60 mins; assay type: ADME, organism-based; conditions: in vivo, 1 h; procedure, shortened: as §1
Kidney [31] = assay: Biodistribution in NMRI mouse kidney assessed as radioactivity after 60 mins; assay type: ADME, organism-based; conditions: in vivo, 1 h; procedure, shortened: as §1
Brain [32] = assay: Biodistribution in NMRI mouse brain assessed as radioactivity after 60 mins; assay type: ADME, organism-based; conditions: in vivo, 1 h; procedure, shortened: as §1
Lung [33] = assay: Biodistribution in NMRI mouse lungs assessed as radioactivity after 2 mins; assay type: ADME, organism-based; conditions: in vivo; procedure, shortened: as §1
Blood [34] = assay: Biodistribution in NMRI mouse blood assessed as radioactivity after 2 mins; assay type: ADME, organism-based; conditions: in vivo; procedure, shortened: as §1
Kidney [35] = assay: Biodistribution in NMRI mouse kidney assessed as radioactivity after 2 mins; assay type: ADME, organism-based; conditions: in vivo; procedure, shortened: as §1
Plasma [36] = assay: Metabolic stability in mouse plasma assessed as radioactivity after 30 mins; assay type: ADME, cell-free; conditions: 0.5 h; procedure, shortened: as §4
Intestine [37] = assay: Biodistribution in NMRI mouse intestine assessed as radioactivity after 60 mins; assay type: ADME, organism-based; conditions: in vivo, 1 h; procedure, shortened: as §1
Blood [38] = assay: Drug uptake in mouse blood assessed as radioactivity at 11.5 MBq after 30 mins; assay type: ADME, tissue-based; conditions: 0.5 h; procedure, shortened: as §2
Blood [39] = assay: Drug uptake in mouse blood assessed as radioactivity at 11.5 MBq after 10 mins; assay type: ADME, tissue-based; procedure, shortened: as §2
[40] = Metabolic stability in mouse urine assessed as radioactivity after 1 hr; assay type: ADME, tissue-based; procedure, shortened: as §4
[41] = target: T1, Thymidine kinase, cytosolic (Homo sapiens, UniProt P04183); assay: Inhibition of human cytosolic thymidine kinase 1
T1 sequence (P04183 whole entry): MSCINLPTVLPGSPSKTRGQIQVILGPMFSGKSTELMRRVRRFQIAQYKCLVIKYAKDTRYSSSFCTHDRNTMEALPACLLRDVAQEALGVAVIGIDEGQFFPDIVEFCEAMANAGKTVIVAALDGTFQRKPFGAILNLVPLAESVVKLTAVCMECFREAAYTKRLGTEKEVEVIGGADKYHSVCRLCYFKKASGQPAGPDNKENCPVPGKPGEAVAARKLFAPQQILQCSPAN
Procedure, shortened: (§6)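 Purified recombinant VZV TK (7.75 ng), HSV-1 TK (226 ng) or human cytosolic TK-1 (455 ng) in 50 mM Tris-HCl pH 8.0, 2.5 mM MgCl2, 10 mM DTT, 2.5 mM ATP, 1 mg/mL BSA, 10 mM NaF, with 1 µM final [CH3-3H]dThd substrate. Incubated 30 min at 37 °C with varied compound concentrations; the reaction was linear over this time. Product bound on DE-81 filters, washed, and counted by liquid scintillation. Result reported as IC50.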

[42] = Inhibition of Varicella zoster virus thymidine kinase; design: species or system Human alphaherpesvirus 3; procedure, shortened: as §6
[43] = Inhibition of HSV1 thymidine kinase; design: species or system Human alphaherpesvirus 1; procedure, shortened: as §6

Drug uptake (Stomach [1]): 1.1 %ID
Drug uptake (Stomach [2]): 1.2 %ID
Drug uptake (Mus musculus [3]): 11.9 %ID
Drug uptake (Blood [4]): 1.57 % ID/g
Drug uptake (Femur [5]): 0.66 % ID/g
Drug uptake (Muscle tissue [6]): 0.25 % ID/g
Drug uptake (Mus musculus [7]): 1.4 %ID
Drug uptake (Muscle tissue [8]): 0.35 % ID/g
Stability (Plasma [9]): 82%
Drug uptake (Heart [10]): 0.3 %ID
Ratio (Nucleic Acid [11]): 1.02
Ratio (Nucleic Acid [12]): 1.34
Drug uptake (Brain [13]): 0 %ID
logD [14]: 1.2
Drug uptake (Mus musculus [15]): 11.8 %ID
Drug uptake (Mus musculus [16]): 34.8 %ID
Drug uptake (Femur [17]): 0.57 % ID/g
Ratio (Nucleic Acid [18]): 2
Drug uptake (Liver [19]): 4.3 %ID
Drug uptake (Mus musculus [20]): 18.3 %ID
Drug uptake (Heart [21]): 0.1 %ID
Ratio (Nucleic Acid [22]): 1.39
Drug uptake (Liver [23]): 24.7 %ID
Drug uptake (Mus musculus [24]): 1.1 %ID
Drug uptake (Lung [25]): 0.2 %ID
Drug uptake (Femur [26]): 1.25 % ID/g
Drug uptake (Intestine [27]): 17.7 %ID
Stability (Plasma [28]): 94.7%
Drug uptake [29]: 76.6 %ID
Drug uptake (Blood [30]): 1.5 %ID
Drug uptake (Kidney [31]): 1.1 %ID
Drug uptake (Brain [32]): 0 %ID
Drug uptake (Lung [33]): 0.7 %ID
Drug uptake (Blood [34]): 4.8 %ID
Drug uptake (Kidney [35]): 20.1 %ID
Stability (Plasma [36]): 40.6%
Drug uptake (Intestine [37]): 44.3 %ID
Drug uptake (Blood [38]): 0.63 % ID/g
Drug uptake (Blood [39]): 1.42 % ID/g
Stability [40]: 91.5%
SMILES: O=c1nc2oc(-c3ccc(OCC[18F])cc3)cc2cn1[C@H]1C[C@H](O)[C@@H](CO)O1

IC50 [41]: > 500 µM
IC50 [42]: 4.1 µM
IC50 [43]: > 500 µM
SMILES: O=c1nc2oc(-c3ccc(OCCCCCCF)cc3)cc2cn1[C@H]1C[C@H](O)[C@@H](CO)O1
